An excerpt weighted towards active compounds, which were near 3.6% of everything screened.
NadD inh: inhibitors of Staphylococcus aureus NadD. purified NadD enzyme, colorimetric absorbance read-out. inhibition, % at 20 µM. actives 0.78% (n = 360,000). AID 602399; in the data active = inhibition above about 26%
SENP1 FRET inh: blocks the human SENP1 SUMO protease catalytic domain. inhibition, % at 10 µM. recombinant SENP1 catalytic domain, CyPet-SUMO1-YPet FRET cleavage. actives 0.21% (n = 360,000). AID 624204. Q9P0U3;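 active = inhibition at least 30% at 10 µM, raw YFP signal under a set limit, fluorescence ratio 0.5 to 1.5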;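 note: 0% = enzyme with DMSO and 100% = no enzyme wells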
Target sequence (Q9P0U3 419-644 limits assumed): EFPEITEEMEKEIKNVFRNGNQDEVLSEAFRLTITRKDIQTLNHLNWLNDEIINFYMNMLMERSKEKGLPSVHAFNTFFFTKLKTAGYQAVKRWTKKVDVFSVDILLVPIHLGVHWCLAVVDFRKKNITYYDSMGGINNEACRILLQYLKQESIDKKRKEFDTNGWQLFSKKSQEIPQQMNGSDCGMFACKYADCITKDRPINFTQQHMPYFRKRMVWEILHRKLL
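material = recombinant human SENP1 catalytic domain, His6-tagged | quantity = 20 pM enzyme | reagent = 25 nM SUMO1 FRET substrate | compound dosing = 10 µM single point, 0.5% DMSO | timing = 50 min enzyme reaction, room temperature, light-protected | detection = FRET, CFP and YFP emission | control set = no-enzyme low, enzyme-DMSO high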
ATG4B inh: ATG4B (human) cysteine protease inhibition. actives 0.51% (n = 340,000). inhibition, % at 8.33 µM. AID 504462. ATG4B cleavage of LC3-PLA2, NBD-HPC fluorescence, 1 h; in the data active = inhibition above about 40%
GRIN3A LBD mod: modulates the human NR3A ligand-binding domain; AID 1259313; Tm shift relative to glycine control, % at 25 µM; actives 2.5% (n = 340,000); NR3A LBD differential scanning fluorimetry, Tm shift; 0% = protein alone, 100% = glycine-bound protein;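 active = melting temperature shift of at least 10% of the positive control shift, at one fixed dose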
UCH37 inh: blocks the human deubiquitinase UCH37; inhibition, % (no concentration beside the values); Q9Y5K5; purified proteasome/UCH37, Ub-AMC cleavage fluorescence; AID 588478; actives 0.33% (n = 330,000);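 active = mean inhibition over replicate wells above about 20%, limit read from the data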;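 note: 0% = compound-free wells with enzyme and 100% = wells lacking proteasome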
Target sequence (Q9Y5K5 whole entry, looked up): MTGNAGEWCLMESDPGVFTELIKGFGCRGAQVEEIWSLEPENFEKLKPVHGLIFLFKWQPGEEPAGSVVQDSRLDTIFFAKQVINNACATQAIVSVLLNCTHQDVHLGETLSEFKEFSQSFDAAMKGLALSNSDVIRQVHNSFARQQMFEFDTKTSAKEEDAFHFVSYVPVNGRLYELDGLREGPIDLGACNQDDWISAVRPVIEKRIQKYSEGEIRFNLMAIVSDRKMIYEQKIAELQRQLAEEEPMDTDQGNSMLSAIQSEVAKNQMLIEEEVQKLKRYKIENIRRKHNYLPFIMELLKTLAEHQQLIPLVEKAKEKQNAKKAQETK
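Material: human UCH37 enzyme supplied as purified proteasome complex / Amount: 0.15 nM proteasome as dispensed / Buffer or medium: pH 7.4 Tris-HCl (50 mM) with ovalbumin, ATP-MgCl2, DTT / Times: preincubation 30 min, reaction 25 min, room temperature / Technique: AMC fluorescence from Ub-AMC cleavage, excitation 355 nm, emission 460 nm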
* marks the source's active call; other numbers are inactive results; x = not tested or not shown.

SMILES	NadD inh	SENP1 FRET inh	ATG4B inh	GRIN3A LBD mod	UCH37 inh
C[C@@H]1C(c2cccc(Cl)c2)=NN(c2ccc(Br)cc2)[C@H]1C(=O)N1CCOC1=O	14	-44	9	21*	x
Cn1c2ccccc2c2cc(C=NNC(=O)c3cc(O)cc(O)c3)ccc21	x	x	x	x	-86
CC(=O)NCC(=O)OCC(=O)Nc1ccc(C(C)=O)cc1	0	1	2	13*	3
CC(C)c1ccc(C=NNC(=O)c2nnn(-c3nonc3N)c2CN(C)C2CCCCC2)cc1	x	x	x	x	1
O=C(CSc1nc(-c2ccc(F)cc2)nc2c1Cc1ccccc1O2)Nc1cccc(C(=O)O)c1	10	3	6	19*	19
O=[N+]([O-])c1ccccc1C=Nn1c(C(F)(F)F)n[nH]c1=S	x	x	x	x	4
CCCCC[n+]1ccn(C2=C([O-])c3ccccc3C(=O)/C2=N\S(=O)(=O)c2ccc(Br)cc2)c1	8	5	-11	-5	7
O=C(Cn1cnc2ccccc21)NN=Cc1ccco1	x	x	x	x	0
O=C1N=C(N2C=CC(=C3C=CNC=C3)C=C2)/C(=C/N=NC(=O)c2ccccc2)S1	1	8	1	-1	24*
Cn1c(=NNC(=O)c2ccccc2Cl)sc2ccccc21	x	x	x	x	1
COc1ccc(C2=NOC(C(=O)N3CCCCCC3)C2)cc1OC (stereo not drawn)	2	0	1	-1	3
NS(=O)(=O)c1ccc(NC(=O)c2cc(-c3cccs3)nc3ccccc23)cc1	3	-1	-4	1	x
O=c1c(O)c(-c2ccccc2)oc2cc(O)cc(O)c12	-3	9	-19	11*	1
CN(CCO)c1ccc(C=NNc2ccc([N+](=O)[O-])cc2S(=O)(=O)Nc2ccccc2C(=O)O)cc1	17	79	32	26*	14
O=C(Nc1ccc2c(c1)OCO2)c1ccc(Cl)c(S(=O)(=O)N2CCOCC2)c1	0	1	-1	18*	5
CN(C)c1ccc(C=NN=C2SC(CC(=O)O)C(=O)N2c2ccc(O)cc2)cc1 (stereo not drawn)	x	x	x	x	-243
CN1CCN(S(=O)(=O)c2cccc(C(=O)Nc3cccc([N+](=O)[O-])c3)c2)CC1	-5	1	-12	17*	2
Cc1csc(Nc2nc(N)c(C(=O)Nc3cc(Cl)ccc3F)o2)n1	3	0	5	22*	1
CC(=NNC(=O)c1ccccc1F)c1ccc2c(c1)Nc1ccccc1S2	x	x	x	x	2
N#Cc1cc(C(=O)c2cc(Cl)ccc2O)cn(-c2ccccc2)c1=O	-3	3	0	-1	5
Cc1ccc(C=N/N=C2/NC(=O)C(CC(=O)N3CCOCC3)S2)cc1 (stereo not drawn)	x	x	x	x	10
S=C(NC1CCCCC1)N1CCc2ccccc2C1	-3	2	12	11*	4
CCOP(=O)(OCC)C(NC(=O)Nc1ccc(Cl)c(Cl)c1)c1ccccc1 (stereo not drawn)	-11	1	0	-3	6
CCN1CCCCC(=NO)C(=NO)CCCC1	x	x	x	x	0
CCNC(=O)C1CCCc2c1[nH]c1ccc(Cl)cc21 (stereo not drawn)	-9	0	3	-2	2
SMILES	NadD inh	SENP1 FRET inh	ATG4B inh	GRIN3A LBD mod	UCH37 inh
NC(=O)CSc1nc2ccccc2c(=O)n1-c1ccccc1	-3	0	-4	1	1
Nc1ncnc2c1ncn2[C@@H]1O[C@H](CNS(=O)(=O)c2cc(S(=O)(=O)c3ccccc3)cs2)[C@@H](O)[C@H]1O	6	0	1	15*	-2
COC(=O)CSc1nc(SC)nc2c1sc1nc(-c3ccco3)c3c(c12)CC(C)(C)OC3	-3	-2	5	1	-2
C#CCN1C(=O)S/C(=C\c2ccc(-c3ccc(C(=O)O)cc3C)o2)C1=O	9	-25	6	-1	5
c1ccc(Nc2nnc(SCc3cccc4ccccc34)s2)cc1	3	1	8	11*	0
Cc1ccc(COC(=O)CN2C(=O)NC3(CCCCC3C)C2=O)cc1 (stereo not drawn)	3	4	1	11*	4
CCCc1nn(C)c(C(=O)Nc2ccc(CC)cc2)c1Cl	-6	1	15	10	4
CCc1ccc(-c2cc(C(=O)N/N=C/c3c[nH]c4ccccc34)[nH]n2)cc1	21	-2	1	24*	x
CCOc1ccc(/C=N/NC(=O)c2ccccc2NC(=O)c2ccc(OC)cc2)cc1	11	1	4	15*	x
Cc1ccc(N2CCN(S(=O)(=O)c3nnc(NC(=O)c4ccccc4)s3)CC2)cc1	12	-4	-4	10*	2
Cc1ccc2nc(Cl)c(C=NNc3ccc(C(=O)O)cc3)cc2c1	x	x	x	x	6
CC1(C)CC(=O)C(C=NCC2CCNCC2)=C(O)C1	-1	-17	9	5	4
O=C(O)C1C2CCC(C2)C1C(=O)Nc1cccc([N+](=O)[O-])c1 (stereo not drawn)	1	-1	1	0	2
O=C(Nc1ccncc1)Nc1ccncc1	0	0	4	-11	1
O=C(CCC1CCCCC1)NCCS(=O)(=O)N1CCN(c2ccc(F)cc2)CC1	-2	1	-3	14*	4
CC(/C=N/NC(=O)c1cc(-c2cccs2)[nH]n1)=C\c1ccccc1	6	2	-3	11*	x
Cc1ccc(NC(=O)Nc2cccc([N+](=O)[O-])c2)cc1F	-4	1	17	34*	4
CCc1ccc(OCC(=O)c2c(O)c3ccccc3oc2=O)cc1	-2	2	1	1	-1
CN(Cc1c(C(=O)N/N=C/c2ccc(O)cc2)nnn1-c1nonc1N)c1ccccc1	-5	3	-6	24*	x
Cc1ccc(CNC(=O)CON=Cc2ccc(C(C)(C)C)cc2)cc1	x	x	x	x	2
Cc1c(C(=O)OCC(=O)Nc2cccc(S(N)(=O)=O)c2)oc2c1ccc1ccccc12	12	-7	-9	15*	-43
COc1ccc2c(c1)-c1ccccc1S(=O)(=O)N(C)C2	-5	3	-1	-2	1
Cc1cc(NN=Cc2ccco2)c2ccccc2n1	x	x	x	x	-14
O=C(NCc1ccncc1)C(=O)NN=Cc1ccccc1OCc1ccccc1	x	x	x	x	4
O=C(Nc1ccc([N+](=O)[O-])cc1)c1ccc(S(=O)(=O)N2CCCC2)cc1	0	2	-2	11*	0
SMILES	NadD inh	SENP1 FRET inh	ATG4B inh	GRIN3A LBD mod	UCH37 inh
COC(=O)N1C(=O)[C@](Cc2ccccc2)(c2ccccc2)N1C(=O)OC	-1	4	-11	13*	x
COc1ccc(S(=O)(=O)N2CCN(Cc3ccccc3)CC2)cc1	-5	0	-4	11*	2
[N-]=C=C1C(=S)NC(=O)[C@H]([n+]2ccccc2)[C@H]1c1ccc(Cl)cc1	26	-19	-7	12*	x
O=C(CSC1=NC(=O)C(c2ccccc2)C(=O)N1)Nc1cccc(Cl)c1 (stereo not drawn)	-6	0	3	-1	9
COc1ccc(OCCOc2ccc(/C=C3\C(=N)N4N=C(C)SC4=NC3=O)cc2)cc1	68*	-2	1	1	7
Cc1ccc(S(=O)(=O)Nc2ccccc2C=Nc2nc3ccccc3n2C(C)C)cc1	x	x	x	x	4
COc1ccc(C)cc1Nc1n[n+](-c2ccccc2)c(-c2ccc(N(C)C)cc2)s1	10	41*	14	-7	2
COc1ccc(CC(=NO)c2ccc(OC)cc2)cc1	x	x	x	x	2
CCOC(=O)c1sc(NC(=O)c2ccc(S(=O)(=O)N3CCOCC3)cc2)cc1C	-4	0	-21	20*	-3
CCCCCCCC/C=C\CCCCCCCC(=O)NCCO	-12	0	-5	10*	2
